Test results from ChEMBL document CHEMBL1914423, “New imidazo[2,1-b]thiazole derivatives: synthesis, in vitro anticancer evaluation, and in silico studies” (Eur J Med Chem, 2011).

Experiments:
[1] = tested on: SNB-75; experiment: Anticancer activity against human SNB75 cells assessed as cell growth at 10^-5 M after 48 hrs by SRB assay; format: functional; conditions: SNB-75, 48 h, read-out: Activity
In short: (§1)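 NCI-60 single-dose screen: cells in RPMI 1640 with 5% FBS and 2 mM L-glutamine, plated at 5000–40,000 cells/well by doubling time, and preincubated 24 h at 37 °C. Compound given at one concentration from DMSO stock. Cells TCA-fixed and SRB-stained, absorbance at 515 nm. Percent growth relative to time-zero and untreated controls; inhibition % = 100 − growth %.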

[2] = tested on: RPMI-8226; experiment: Anticancer activity against human RPMI8226 cells assessed as cell growth at 10^-5 M after 48 hrs by SRB assay; format: functional; conditions: RPMI-8226, 48 h, read-out: Activity
[3] = tested on: NCI-H226; experiment: Anticancer activity against human NCI-H226 cells assessed as cell growth at 10^-5 M after 48 hrs by SRB assay; format: functional; conditions: NCI-H226, 48 h, read-out: Activity
[4] = tested on: SF-295; experiment: Anticancer activity against human SF295 cells assessed as cell growth at 10^-5 M after 48 hrs by SRB assay; format: functional; conditions: SF-295, 48 h, read-out: Activity
[5] = tested on: T47D; experiment: Anticancer activity against human T47D cells after 48 hrs by SRB assay; format: functional; conditions: for CC50: read-out: LC50 (the source's name)
In short: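 NCI-60 five-dose mode: cells in RPMI 1640 with 5% FBS and 2 mM glutamine, plated at 5000–40,000 cells/well, and preincubated 24 h, with time-zero plates TCA-fixed. Drug given at five concentrations (10-fold or ½-log serial dilutions). Cold TCA fixation 60 min at 4 °C, SRB stain, Tris solubilization, A515. IC50 taken where [(Ti−Tz)/(C−Tz)]×100 = 50.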

[6] = tested on: HCT-15; experiment: Anticancer activity against human HCT15 cells assessed as cell growth at 10^-5 M after 48 hrs by SRB assay; format: functional; conditions: HCT-15, 48 h, read-out: Activity
In short: (§2)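 NCI-60 single-dose screen at one concentration. Cells grown in RPMI 1640 with 5% FBS and 2 mM L-glutamine, plated at 5000–40,000 cells/well, and pre-incubated 24 h at 37 °C in 5% CO2 before DMSO-dissolved drug was added. Cells fixed with TCA, SRB-stained, absorbance read at 515 nm. Percent growth calculated against time-zero and untreated control plates.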

[7] = tested on: RXF 393; experiment: Anticancer activity against human RXF393 cells assessed as cell growth at 10^-5 M after 48 hrs by SRB assay; format: functional; conditions: RXF 393, 48 h, read-out: Activity
[8] = tested on: DU-145; experiment: Anticancer activity against human DU145 cells assessed as cell growth at 10^-5 M after 48 hrs by SRB assay; format: functional; conditions: DU-145, 48 h, read-out: Activity; in short: as §2
[9] = tested on: T47D; experiment: Anticancer activity against human T47D cells assessed as cell growth at 10^-5 M after 48 hrs by SRB assay; format: functional; conditions: read-out: Activity; in short: as §1
[10] = tested on: OVCAR-3; experiment: Anticancer activity against human OVCAR3 cells assessed as cell growth at 10^-5 M after 48 hrs by SRB assay; format: functional; conditions: OVCAR-3, 48 h, read-out: Activity
[11] = tested on: SK-MEL-28; experiment: Anticancer activity against human SK-MEL-28 cells assessed as cell growth at 10^-5 M after 48 hrs by SRB assay; format: functional; conditions: SK-MEL-28, 48 h, read-out: Activity
[12] = tested on: HL-60(TB); experiment: Anticancer activity against human HL-60(TB) cells assessed as cell growth at 10^-5 M after 48 hrs by SRB assay; format: functional; conditions: HL-60, 48 h, read-out: Activity
In short: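 NCI-60 single-dose screen. Cells in RPMI 1640 with 5% FBS and 2 mM L-glutamine were plated at 5000–40,000 cells/well and preincubated 24 h at 37 °C before one compound concentration. Time-zero plates were TCA-fixed at drug addition. For suspension cells, settled cells were fixed with cold TCA, then SRB-stained and read at 515 nm. Percent growth was calculated from time-zero, control and treated absorbances.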

[13] = tested on: IGROV-1; experiment: Anticancer activity against human IGROV1 cells assessed as cell growth at 10^-5 M after 48 hrs by SRB assay; format: functional; conditions: IGROV-1, 48 h, read-out: Activity; in short: as §2
[14] = tested on: MCF7; experiment: Anticancer activity against human MCF7 cells assessed as cell growth at 10^-5 M after 48 hrs by SRB assay; format: functional; conditions: MCF7, 48 h, read-out: Activity; in short: as §2
[15] = tested on: SF-539; experiment: Anticancer activity against human SF539 cells assessed as cell growth at 10^-5 M after 48 hrs by SRB assay; format: functional; conditions: SF-539, 48 h, read-out: Activity
[16] = tested on: ACHN; experiment: Anticancer activity against human ACHN cells assessed as cell growth at 10^-5 M after 48 hrs by SRB assay; format: functional; conditions: read-out: Activity; in short: as §2
[17] = tested on: A549; experiment: Anticancer activity against human A549 cells assessed as cell growth at 10^-5 M after 48 hrs by SRB assay; format: functional; conditions: A549, 48 h, read-out: Activity; in short: as §2
[18] = tested on: CAKI-1; experiment: Anticancer activity against human Caki1 cells assessed as cell growth at 10^-5 M after 48 hrs by SRB assay; format: functional; conditions: CAKI-1, 48 h, read-out: Activity; in short: as §2
[19] = tested on: NCI-H522; experiment: Anticancer activity against human NCI-H522 cells assessed as cell growth at 10^-5 M after 48 hrs by SRB assay; format: functional; conditions: NCI-H522, 48 h, read-out: Activity
[20] = tested on: MDA-MB-468; experiment: Anticancer activity against human MDA-MB-468 cells assessed as cell growth at 10^-5 M after 48 hrs by SRB assay; format: functional; conditions: MDA-MB-468, 48 h, read-out: Activity
[21] = tested on: MDA-MB-435; experiment: Anticancer activity against human MDA-MB-435 cells assessed as cell growth at 10^-5 M after 48 hrs by SRB assay; format: functional; conditions: MDA-MB-435, 48 h, read-out: Activity
[22] = tested on: SNB-19; experiment: Anticancer activity against human SNB19 cells assessed as cell growth at 10^-5 M after 48 hrs by SRB assay; format: functional; conditions: SNB-19, 48 h, read-out: Activity
[23] = tested on: 786-0; experiment: Anticancer activity against human 786-0 cells assessed as cell growth at 10^-5 M after 48 hrs by SRB assay; format: functional; conditions: 786-0, 48 h, read-out: Activity; in short: as §2
[24] = Antiproliferative activity against human A375P cells after 48 hrs by MTT assay; format: functional, cell-based
In short: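 A375P cells in DMEM with 10% FBS at 37 °C, 5% CO2. Seeded at 5×10³ cells/well, held 24 h, then treated with 12-point 3-fold serial dilutions for 48 h. Viability by MTT reduction. IC50 values are means of triplicate experiments.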

[25] = tested on: HT-29; experiment: Anticancer activity against human HT-29 cells assessed as cell growth at 10^-5 M after 48 hrs by SRB assay; format: functional; conditions: HT-29, 48 h, read-out: Activity; in short: as §2
[26] = tested on: K562; experiment: Anticancer activity against human K562 cells assessed as cell growth at 10^-5 M after 48 hrs by SRB assay; format: functional; conditions: K562, 48 h, read-out: Activity; in short: as §2
[27] = tested on: KM12; experiment: Anticancer activity against human KM12 cells assessed as cell growth at 10^-5 M after 48 hrs by SRB assay; format: functional; conditions: KM12, 48 h, read-out: Activity; in short: as §2

Compound | growth at 10 µM [1] [%] | growth at 10 µM [2] [%] | growth at 10 µM [3] [%] | growth at 10 µM [4] [%] | GI50 [5] [µM] | TGI [5] [µM] | CC50 [5] [µM] | growth at 10 µM [6] [%] | growth at 10 µM [7] [%] | growth at 10 µM [8] [%] | growth at 10 µM [9] [%] | growth at 10 µM [10] [%] | growth at 10 µM [11] [%] | growth at 10 µM [12] [%] | growth at 10 µM [13] [%] | growth at 10 µM [14] [%] | growth at 10 µM [15] [%] | growth at 10 µM [16] [%] | growth at 10 µM [17] [%] | growth at 10 µM [18] [%] | further results
O=C(NCCNc1nccc(-c2c(-c3cccc(O)c3)nc3sccn23)n1)Nc1cccc(C(F)(F)F)c1 | 66.2 | -4.81 | 97 | 75.5 | 6.52 | 25.6 | 97.1 | 84.7 | 26.2 | 89 | 63.8 | 76.7 | 48.8 | 36.4 | 65.6 | 55.6 | 98.5 | 85.1 | 39.3 | 90.3 | growth at 10 µM [19]: -5.9%; growth at 10 µM [20]: -40.6%; growth at 10 µM [21]: -3.01%; growth at 10 µM [22]: 89.5%; growth at 10 µM [23]: 79.4%; IC50 [24]: 4.2 µM; growth at 10 µM [25]: 38.9%; growth at 10 µM [26]: 70.6%; growth at 10 µM [27]: 14.1%
O=C(NCCNc1nccc(-c2c(-c3cccc(O)c3)nc3sccn23)n1)c1ccccc1 | 54.4 | 76.8 | 54.5 | 67.4 | 11 | 49 | > 100 | 88.4 | 62.6 | 90.5 | 58.6 | 92.3 | 37.8 | 93.3 | 57.4 | 38.1 | 73.2 | 60.5 | 56.3 | 87.9 | growth at 10 µM [19]: 72.7%; growth at 10 µM [20]: 54.7%; growth at 10 µM [21]: 24%; growth at 10 µM [22]: 91.1%; growth at 10 µM [23]: 66.5%; IC50 [24]: 0.5 µM; growth at 10 µM [25]: 65.4%; growth at 10 µM [26]: 62.8%; growth at 10 µM [27]: 75.9%
O=C(NCCNc1nccc(-c2c(-c3cccc(O)c3)nc3sccn23)n1)c1ccccc1O | 40.6 | 11.6 | 80.5 | 46.4 | 2.95 | 20 | > 100 | 54.5 | 50.9 | 67.2 | 61.8 | 60.2 | 41.4 | 59.8 | 31.6 | 37 | 61.9 | 46.1 | 43.3 | 24.3 | growth at 10 µM [19]: 29%; growth at 10 µM [20]: 52%; growth at 10 µM [21]: 14.3%; growth at 10 µM [22]: 90.2%; growth at 10 µM [23]: 64.6%; IC50 [24]: 3.2 µM; growth at 10 µM [25]: 49.2%; growth at 10 µM [26]: 40.5%; growth at 10 µM [27]: 46.7%
